Experimental data reported in ChEMBL document CHEMBL5104206, “Oleic amide derivatives as small molecule stimulators of the human proteasome's core particle” (RSC Med Chem, 2022).
Active and inactive are the calls of the source. No cut-off for these calls is given here.

Key:
[1] = molecular target: T1, 20S proteasome (Homo sapiens) (UniProt P49721+P20618+P28074+P28062+P28065+P28072+P25786+P25787+P25788+P25789+P28066+P60900+O14818+Q8TAA3+P40306+A5LHX3+P49720+P28070+Q99436); assay: Stimulation of human 20S proteasome assessed as increase in proteasome activity at 25 uM and measured upto 60 mins using FRET peptide as substrate by FRET assay relative to control; assay type: protein-complex assay; conditions: filed as activator
Procedure, shortened: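 Purified 20S CP (5 nM) with 20 µM FRET peptide reporter in Tris-HCl (50 mM, pH 7.63), 2% DMSO, 25 µL. Controls were reporter alone and basal enzyme with DMSO, in triplicate. Read at 37 °C, ex 335/em 493 nm, every 2 min for 60 min. Rate taken as slope of linear portion.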

[2] = molecular target: T2, Proteasome Macropain subunit MB1 (Homo sapiens) (UniProt P28074); assay: Stimulation of human 20S proteasome beta 5 subunit in human HEK-293T cells assessed as increase in proteasome activity at 6.25 to 25 uM preincubated for 2 hrs followed by Me4BodipyFL-Ahx3Leu3VS proteasome probe addition and measured after 1 hrs by SDS-PAGE analysis; assay type: cell-based; conditions: filed as activator, dose 6.25-25 µM
T2 sequence (whole entry): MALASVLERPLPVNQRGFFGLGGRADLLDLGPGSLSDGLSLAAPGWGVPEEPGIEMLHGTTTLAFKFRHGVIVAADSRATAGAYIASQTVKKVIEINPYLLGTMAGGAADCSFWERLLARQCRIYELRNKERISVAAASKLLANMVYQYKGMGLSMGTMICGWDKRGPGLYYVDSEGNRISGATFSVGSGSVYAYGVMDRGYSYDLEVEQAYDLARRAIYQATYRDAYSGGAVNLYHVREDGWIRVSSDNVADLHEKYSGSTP
Procedure, shortened: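 Treated 2 h in fresh medium, DMSO control 0.5%, then 1 µM Me4BodipyFL-Ahx3Leu3VS probe added. Cells lysed in M-PER with protease inhibitors. 50 µg protein run on 4–15% SDS-PAGE, in-gel fluorescence scanned at 488 nm. Band densities quantified, triplicate.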

HEK-293T = assay: Cytotoxicity against human HEK-293T cells assessed as reduction in cell viability at 6.25 to 25 uM incubated for 24 hrs by CellTiter Glo viability assay; assay type: toxicity, cell-based; conditions: dose 6.25-25 µM
Procedure, shortened: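 HEK-293T seeded at 5000 cells/well, attached overnight, medium refreshed. Compound in DMSO added in triplicate, 1% final DMSO, 24 h. Plate equilibrated to room temperature 30 min before CellTiter-Glo reagent, shaken 10 min, signal stabilized 10 min. Luminescence read.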

[3] = molecular target: T1, 20S proteasome (Homo sapiens); assay: Activation of human 20S proteasome mediated degradation of alpha-synuclein assessed as amount of alpha-synuclein remaining at 25 uM and incubated for 2 hrs by Coomassie staining based SDS-PAGE analysis; assay type: protein-complex assay; conditions: filed as activator
Procedure, shortened: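 Human 20S CP (5 nM final) with α-Syn monomer (400 ng) in Tris-HCl (50 mM, pH 7.6), 2% DMSO, 18 µL total, 2 h at 37 °C, triplicate. Mixed on ice before incubation. Stopped in SDS loading buffer at 95 °C 5 min. Run on 4–15% SDS-PAGE, Coomassie stained, band intensity normalized to α-Syn without 20S CP.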

Compound | Activity [1] [%] | further results
CCCCCCCC/C=C\CCCCCCCC(=O)NCc1ccc(C)cc1 | 167 | 
CCCCCCCC/C=C\CCCCCCCC(=O)Nc1ccc(C(C)(C)C)cc1 | 68 | 
CCCCCCCC/C=C\CCCCCCCC(=O)NC | 132 | 
CCCCCCCC/C=C\CCCCCCCC(=O)NCc1ccccc1 | 208 | 
CCCCCCCC/C=C\CCCCCCCC(=O)NCc1ccc(C(F)(F)F)cc1 | 92 | 
CCCCCCCC/C=C\CCCCCCCC(=O)Nc1ccc(O)cc1 | 247 | 
CCCCCCCC/C=C\CCCCCCCC(=O)NC1CCCCCCC1 | 148 | 
CCCCCCCC/C=C\CCCCCCCC(=O)NC1CCCCCC1 | 136 | 
CCCCCCCC/C=C\CCCCCCCC(=O)N[C@@H](C)c1ccccc1 | 195 | 
CCCCCCCC/C=C\CCCCCCCC(=O)NCc1ccc(C(C)(C)C)cc1 | 106 | 
CCCCCCCC/C=C\CCCCCCCC(=O)Nc1ccccc1 | 159 | 
CCCCCCCC/C=C\CCCCCCCC(=O)NCc1ccc(O)cc1 | 361 | Activity [2]: Active; Activity (HEK-293T): Toxic; Activity [3]: Active
CCCCCCCC/C=C\CCCCCCCC(=O)NC1CCCC1 | 218 | 
CCCCCCCC/C=C\CCCCCCCC(=O)NCc1ccc(Cl)cc1 | 138 | 
CCCCCCCC/C=C\CCCCCCCC(=O)NCc1ccc(OC)cc1 | 116 | 
CCCCCCCC/C=C\CCCCCCCC(=O)NCC(C)C | 139 | 
CCCCCCCC/C=C\CCCCCCCC(=O)NCCCC | 138 | 
CCCCCCCC/C=C\CCCCCCCC(=O)N[C@H]1CC[C@H](C)CC1 | 118 | 
CCCCCCCC/C=C\CCCCCCCC(=O)NCc1cccc(C)c1 | 183 | 
CCCCCCCC/C=C\CCCCCCCC(=O)NC1CCC1 | 202 | 
CCCCCCCC/C=C\CCCCCCCC(=O)NCCCCC | 124 | 
CCCCCCCC/C=C\CCCCCCCC(=O)NCCC | 154 | Activity [2]: Active; Activity (HEK-293T): Toxic; Activity [3]: Active
CCCCCCCC/C=C\CCCCCCCC(=O)Nc1ccc(C(C)=O)cc1 | 241 | Activity [2]: Active; Activity (HEK-293T): Non-Toxic; Activity [3]: Active
CCCCCCCC/C=C\CCCCCCCC(=O)NCc1ccccc1C | 107 | 
CCCCC/C=C\C/C=C\C/C=C\C/C=C\CCCC(=O)Nc1ccc(O)cc1 | 219 | Activity ([2]; DDE = dose-dependent effect): Dde; Activity (HEK-293T): Toxic; Activity [3]: Active
CCCCCCCC/C=C\CCCCCCCC(=O)N[C@H](C)c1ccccc1 | 225 | 
CCCCCCCC/C=C\CCCCCCCC(=O)NC1CCCCC1 | 204 | 
CCCCCCCC/C=C\CCCCCCCC(=O)Nc1ccc(Cl)cc1 | 144 | 
CCCCCCCC/C=C\CCCCCCCC(=O)Nc1ccc(Oc2ccccc2)cc1 | 145 | 
